Laboratory results as given in ChEMBL document CHEMBL3797163, “Tryptic Stability of Synthetic Bactenecin Derivatives Is Determined by the Side Chain Length of Cationic Residues and the Peptide Conformation” (J Med Chem, 2016).
≈ marks a conversion by molar mass, not a printed value. Square brackets hold non-standard residues; d marks the D form. Peptide text beside a SMILES is read from it. hArg = N=C(N)NCCCC[C@H](N)C(=O)O; Orn = NCCC[C@H](N)C(=O)O; Dab = NCC[C@H](N)C(=O)O

Tests used:
[1] = Stability of compound assessed as bovine trypsin mediated degradation at 2 to 5 mM after 2 hrs by HPLC/MS analysis; format: ADME, Bos taurus; settings: cattle, isolated protein, 5000 µM
How it was run: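 Bovine pancreatic trypsin (salt-free) was freshly dissolved at 1 mg per 50 mL in 0.1 M NH4HCO3, pH 8.2, and added to peptide, which was diluted from 2˗5 mM stocks to a final 60 µM. Reactions were shaken at 37 °C and sampled at 2 h and 24 h. Aliquots were quenched with acetic acid/TFA and analysed by RP-HPLC (C18, 220 nm) and direct-injection ESI-MS. No-enzyme samples served as controls.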

Acinetobacter baumannii = assay: Antimicrobial activity against Acinetobacter baumannii ATCC 17978 incubated overnight by microdilution method; format: functional
How it was run: (§1)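 Broth microdilution in Mueller-Hinton broth. Peptides were serially diluted 2-fold in water at twice the final concentration, then mixed 1:1 with bacteria in 2× MHB to a final 2˗7 × 10^5 CFU/mL. Plates were incubated overnight at 37 °C. MIC was taken as the lowest concentration showing no growth.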

Escherichia coli = assay: Antimicrobial activity against Escherichia coli O157:H7 incubated overnight by microdilution method; format: functional
How it was run: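 Broth microdilution in Mueller-Hinton broth. Peptides were serially diluted twofold in water at 2× final concentration and mixed 1:1 with bacteria in 2× MHB, giving a final inoculum of 2-7 × 10^5 CFU/mL. Plates were incubated overnight at 37 °C. MIC was read as the lowest concentration with no visible growth.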

Staphylococcus aureus = assay: Antimicrobial activity against Staphylococcus aureus C622 incubated overnight by microdilution method; format: functional; how it was run: as §1
Bacillus subtilis = assay: Antimicrobial activity against Bacillus subtilis C626 incubated overnight by microdilution method; format: functional; how it was run: as §1

Compound | Stability [1] | MIC (Acinetobacter baumannii) | MIC (Escherichia coli) | MIC (Staphylococcus aureus) | MIC (Bacillus subtilis)
CC[C@@H](C)[C@@H](NC(=O)[C@@H](Cc1c[nH]c2ccccc12)NC(=O)[C@@H](CCCCN)NC(=O)[C@@H](Cc1c[nH]c2ccccc12)NC(=O)[C@@H](Cc1c[nH]c2ccccc12)NC(=O)[C@@H](CCCNC(=N)N)NC(=O)[C@H](N)CCCCN)C(=O)N[C@H](CCCNC(=N)N)C(=O)N[C@H](Cc1c[nH]c2ccccc12)C(N)=O | Stable |  |  |  | 
N=C(N)NCCC[C@H](NC(=O)[C@H](CCCNC(=N)N)NC(=O)[C@H](Cc1c[nH]c2ccccc12)NC(=O)[C@H](Cc1c[nH]c2ccccc12)NC(=O)[C@H](CCCCN)NC(=O)[C@H](Cc1c[nH]c2ccccc12)NC(=O)[C@H](Cc1c[nH]c2ccccc12)NC(=O)[C@H](CCCNC(=N)N)NC(=O)[C@@H](N)CCCCN)C(N)=O | Unstable | 40 µM (≈ 59.5 µg/mL) | 2.5 µM (≈ 3.72 µg/mL) | 5 µM (≈ 7.43 µg/mL) | 40 µM (≈ 59.5 µg/mL)
CC[C@H](C)[C@H](NC(=O)[C@H](Cc1c[nH]c2ccccc12)NC(=O)[C@H](CCCCN)NC(=O)[C@H](Cc1c[nH]c2ccccc12)NC(=O)[C@H](Cc1c[nH]c2ccccc12)NC(=O)[C@H](CCCNC(=N)N)NC(=O)[C@@H](N)CCCCN)C(=O)N[C@@H](CCCNC(=N)N)C(=O)N[C@@H](Cc1c[nH]c2ccccc12)C(N)=O | Unstable | 5 µM (≈ 7.22 µg/mL) | 1.25 µM (≈ 1.8 µg/mL) | 5 µM (≈ 7.22 µg/mL) | 20 µM (≈ 28.9 µg/mL)
N=C(N)NCCC[C@@H](N)C(=O)N[C@H](CCCNC(=N)N)C(=O)N[C@H](Cc1c[nH]c2ccccc12)C(=O)N[C@H](Cc1c[nH]c2ccccc12)C(=O)N[C@H](CCCCN)C(=O)N[C@H](Cc1c[nH]c2ccccc12)C(=O)N[C@H](Cc1c[nH]c2ccccc12)C(=O)N[C@H](CCCNC(=N)N)C(=O)N[C@H](CCCCN)C(N)=O | Stable |  | 1.25 µM (≈ 1.86 µg/mL) | 5 µM (≈ 7.43 µg/mL) | 20 µM (≈ 29.7 µg/mL)
N=C(N)NCCC[C@@H](NC(=O)[C@@H](CCCNC(=N)N)NC(=O)[C@@H](Cc1c[nH]c2ccccc12)NC(=O)[C@@H](Cc1c[nH]c2ccccc12)NC(=O)[C@@H](CCCCN)NC(=O)[C@@H](Cc1c[nH]c2ccccc12)NC(=O)[C@@H](Cc1c[nH]c2ccccc12)NC(=O)[C@@H](CCCNC(=N)N)NC(=O)[C@H](N)CCCCN)C(N)=O | Stable | 20 µM (≈ 29.7 µg/mL) | 1.25 µM (≈ 1.86 µg/mL) | 5 µM (≈ 7.43 µg/mL) | 20 µM (≈ 29.7 µg/mL)
CC[C@@H](C)[C@@H](NC(=O)[C@@H](CCCNC(=N)N)NC(=O)[C@H](N)Cc1c[nH]c2ccccc12)C(=O)N[C@H](Cc1c[nH]c2ccccc12)C(=O)N[C@H](CCCCN)C(=O)N[C@H](Cc1c[nH]c2ccccc12)C(=O)N[C@H](Cc1c[nH]c2ccccc12)C(=O)N[C@H](CCCNC(=N)N)C(=O)N[C@H](CCCCN)C(N)=O | Stable |  |  |  | 
CN[C@@H](CC(C)C)C(=O)N[C@H]1C(=O)N[C@@H](CC(N)=O)C(=O)N[C@H]2C(=O)N[C@H]3C(=O)N[C@H](C(=O)N[C@@H](C(=O)O)c4cc(O)cc(O)c4-c4cc3ccc4O)[C@H](O)c3ccc(c(Cl)c3)Oc3cc2cc(c3O[C@H]2O[C@@H](CO)[C@H](O)[C@@H](O)[C@@H]2O[C@@H]2C[C@@](C)(N)[C@@H](O)[C@@H](C)O2)Oc2ccc(cc2Cl)[C@H]1O |  | > 32 µM | > 32 µM | 1 µM (≈ 1.45 µg/mL) | 1 µM (≈ 1.45 µg/mL)
N=C(N)NCCCC[C@H](NC(=O)[C@H](CCCCNC(=N)N)NC(=O)[C@H](Cc1c[nH]c2ccccc12)NC(=O)[C@@H](Cc1c[nH]c2ccccc12)NC(=O)[C@@H](CCCN)NC(=O)[C@@H](Cc1c[nH]c2ccccc12)NC(=O)[C@H](Cc1c[nH]c2ccccc12)NC(=O)[C@H](CCCCNC(=N)N)NC(=O)[C@H](N)CCCN)C(N)=O | Unstable | 40 µM (≈ 60 µg/mL) | 2.5 µM (≈ 3.75 µg/mL) | 5 µM (≈ 7.5 µg/mL) | 40 µM (≈ 60 µg/mL)
N=C(N)NCCCC[C@H](NC(=O)[C@H](CCCCNC(=N)N)NC(=O)[C@H](Cc1c[nH]c2ccccc12)NC(=O)[C@@H](Cc1c[nH]c2ccccc12)NC(=O)[C@@H](CCN)NC(=O)[C@@H](Cc1c[nH]c2ccccc12)NC(=O)[C@H](Cc1c[nH]c2ccccc12)NC(=O)[C@@H](CCCCNC(=N)N)NC(=O)[C@@H](N)CCN)C(N)=O | Unstable | 40 µM (≈ 58.9 µg/mL) | 2.5 µM (≈ 3.68 µg/mL) | 5 µM (≈ 7.36 µg/mL) | 40 µM (≈ 58.9 µg/mL)
N=C(N)NCCCC[C@H](NC(=O)[C@@H](CCCCNC(=N)N)NC(=O)[C@H](Cc1c[nH]c2ccccc12)NC(=O)[C@H](Cc1c[nH]c2ccccc12)NC(=O)[C@H](CCCCNC(=N)N)NC(=O)[C@H](Cc1c[nH]c2ccccc12)NC(=O)[C@@H](Cc1c[nH]c2ccccc12)NC(=O)[C@@H](CCCCNC(=N)N)NC(=O)[C@@H](N)CCCCNC(=N)N)C(N)=O | Unstable | 20 µM (≈ 32.3 µg/mL) | 2.5 µM (≈ 4.03 µg/mL) | 2.5 µM (≈ 4.03 µg/mL) | 10 µM (≈ 16.1 µg/mL)
CC[C@H](C)[C@H](NC(=O)[C@H](Cc1c[nH]c2ccccc12)NC(=O)[C@H](CCCNC(=N)N)NC(=O)[C@H](Cc1c[nH]c2ccccc12)NC(=O)[C@H](Cc1c[nH]c2ccccc12)NC(=O)[C@H](CCCCN)NC(=O)[C@@H](N)CCCNC(=N)N)C(=O)N[C@@H](CCCCN)C(=O)N[C@@H](Cc1c[nH]c2ccccc12)C(N)=O (H-RKWWRWIKW-NH2) | Unstable | 5 µM (≈ 7.22 µg/mL) | 1.25 µM (≈ 1.8 µg/mL) | 2.5 µM (≈ 3.61 µg/mL) | 20 µM (≈ 28.9 µg/mL)
N=C(N)NCCC[C@H](NC(=O)[C@H](Cc1c[nH]c2ccccc12)NC(=O)[C@H](Cc1c[nH]c2ccccc12)NC(=O)[C@H](CCCCN)NC(=O)[C@@H](N)CCCNC(=N)N)C(=O)N[C@@H](Cc1c[nH]c2ccccc12)C(=O)N[C@@H](Cc1c[nH]c2ccccc12)C(=O)N[C@@H](CCCCN)C(=O)N[C@@H](CCCCN)C(N)=O (H-RKWWRWWKK-NH2) | Unstable | > 40 µM | 2.5 µM (≈ 3.65 µg/mL) | 10 µM (≈ 14.6 µg/mL) | > 40 µM
CC[C@H](C)[C@H](NC(=O)[C@H](Cc1c[nH]c2ccccc12)NC(=O)[C@H](CCN)NC(=O)[C@H](Cc1c[nH]c2ccccc12)NC(=O)[C@H](Cc1c[nH]c2ccccc12)NC(=O)[C@H](CCN)NC(=O)[C@@H](N)CCN)C(=O)N[C@@H](CCN)C(=O)N[C@@H](Cc1c[nH]c2ccccc12)C(N)=O (H-[Dab][Dab]WW[Dab]WI[Dab]W-NH2) | Unstable | 5 µM (≈ 6.38 µg/mL) | 2.5 µM (≈ 3.19 µg/mL) | 2.5 µM (≈ 3.19 µg/mL) | 10 µM (≈ 12.8 µg/mL)
NCC[C@H](NC(=O)[C@H](CCN)NC(=O)[C@H](Cc1c[nH]c2ccccc12)NC(=O)[C@H](Cc1c[nH]c2ccccc12)NC(=O)[C@H](CCN)NC(=O)[C@H](Cc1c[nH]c2ccccc12)NC(=O)[C@H](Cc1c[nH]c2ccccc12)NC(=O)[C@H](CCN)NC(=O)[C@@H](N)CCN)C(N)=O (H-[Dab][Dab]WW[Dab]WW[Dab][Dab]-NH2) | Stable | 80 µM (≈ 101 µg/mL) | 2.5 µM (≈ 3.16 µg/mL) | 5 µM (≈ 6.31 µg/mL) | 20 µM (≈ 25.2 µg/mL)
CC[C@H](C)[C@H](NC(=O)[C@H](Cc1c[nH]c2ccccc12)NC(=O)[C@H](CCN)NC(=O)[C@H](Cc1c[nH]c2ccccc12)NC(=O)[C@H](Cc1c[nH]c2ccccc12)NC(=O)[C@H](CCCCNC(=N)N)NC(=O)[C@@H](N)CCN)C(=O)N[C@@H](CCCCNC(=N)N)C(=O)N[C@@H](Cc1c[nH]c2ccccc12)C(N)=O (H-[Dab][hArg]WW[Dab]WI[hArg]W-NH2) | Unstable | 5 µM (≈ 7.08 µg/mL) | 1.25 µM (≈ 1.77 µg/mL) | 5 µM (≈ 7.08 µg/mL) | 20 µM (≈ 28.3 µg/mL)
CC[C@H](C)[C@H](NC(=O)[C@H](Cc1c[nH]c2ccccc12)NC(=O)[C@H](CCCN)NC(=O)[C@H](Cc1c[nH]c2ccccc12)NC(=O)[C@H](Cc1c[nH]c2ccccc12)NC(=O)[C@H](CCCN)NC(=O)[C@@H](N)CCCN)C(=O)N[C@@H](CCCN)C(=O)N[C@@H](Cc1c[nH]c2ccccc12)C(N)=O (H-[Orn][Orn]WW[Orn]WI[Orn]W-NH2) | Unstable | 10 µM (≈ 13.3 µg/mL) | 1.25 µM (≈ 1.66 µg/mL) | 5 µM (≈ 6.66 µg/mL) | 10 µM (≈ 13.3 µg/mL)
NCCC[C@H](NC(=O)[C@H](CCCN)NC(=O)[C@H](Cc1c[nH]c2ccccc12)NC(=O)[C@H](Cc1c[nH]c2ccccc12)NC(=O)[C@H](CCCN)NC(=O)[C@H](Cc1c[nH]c2ccccc12)NC(=O)[C@H](Cc1c[nH]c2ccccc12)NC(=O)[C@H](CCCN)NC(=O)[C@@H](N)CCCN)C(N)=O (H-[Orn][Orn]WW[Orn]WW[Orn][Orn]-NH2) | Unstable | > 80 µM | 2.5 µM (≈ 3.33 µg/mL) | 20 µM (≈ 26.7 µg/mL) | 40 µM (≈ 53.3 µg/mL)
CC[C@H](C)[C@H](NC(=O)[C@H](Cc1c[nH]c2ccccc12)NC(=O)[C@H](CCCN)NC(=O)[C@H](Cc1c[nH]c2ccccc12)NC(=O)[C@H](Cc1c[nH]c2ccccc12)NC(=O)[C@H](CCCCNC(=N)N)NC(=O)[C@@H](N)CCCN)C(=O)N[C@@H](CCCCNC(=N)N)C(=O)N[C@@H](Cc1c[nH]c2ccccc12)C(N)=O (H-[Orn][hArg]WW[Orn]WI[hArg]W-NH2) | Unstable | 5 µM (≈ 7.22 µg/mL) | 1.25 µM (≈ 1.8 µg/mL) | 5 µM (≈ 7.22 µg/mL) | 20 µM (≈ 28.9 µg/mL)
CC[C@H](C)[C@H](NC(=O)[C@H](Cc1c[nH]c2ccccc12)NC(=O)[C@H](CCCCNC(=N)N)NC(=O)[C@H](Cc1c[nH]c2ccccc12)NC(=O)[C@H](Cc1c[nH]c2ccccc12)NC(=O)[C@H](CCCCNC(=N)N)NC(=O)[C@@H](N)CCCCNC(=N)N)C(=O)N[C@@H](CCCCNC(=N)N)C(=O)N[C@@H](Cc1c[nH]c2ccccc12)C(N)=O (H-[hArg][hArg]WW[hArg]WI[hArg]W-NH2) | Unstable | 5 µM (≈ 7.78 µg/mL) | 2.5 µM (≈ 3.89 µg/mL) | 2.5 µM (≈ 3.89 µg/mL) | 5 µM (≈ 7.78 µg/mL)
